Results published in ChEMBL document CHEMBL4261487, “Small structural changes of the imidazopyridine diacylglycerol acyltransferase 2 (DGAT2) inhibitors produce an improved safety profile” (Medchemcomm, 2017).
In brackets after ≈: the same amount, converted by molar mass.

What was measured:
Rattus norvegicus [1] = assay: Toxicity in Wistar Han IGS rat at 10 mg/kg, po qd administered for 14 days; format: organism-based; settings: in vivo, 336 h
Procedure, shortened: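 Wistar Han rats, daily oral dosing for 14 days (5/sex/dose) or 1 month (10/sex/dose); microscopic findings reported as incidence by sex, plus organ weights.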

Canis familiaris [2] = assay: Toxicity in telemetered beagle dog assessed as increase in systolic pressure at 10 mg/kg administered via oral gavage measured over 24 hrs; format: organism-based, Canis lupus familiaris; settings: in vivo
Canis familiaris [3] = assay: Unbound AUC in beagle dog at 300 mg/kg, po qd administered for 14 days; format: ADME, organism-based, Canis lupus familiaris; settings: in vivo, 336 h
Procedure, shortened: (§1)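 Beagle dogs were dosed orally once daily in a 14-day exploratory study or 1-month toxicity studies. Steady-state systemic exposure over the 24 h dosing interval is reported as the mean of male and female values combined.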

Canis familiaris [4] = assay: Toxicity in beagle dog at 75 mg/kg, po qd administered for 14 days; format: organism-based, Canis lupus familiaris; settings: in vivo, 336 h
Canis familiaris [5] = assay: Toxicity in beagle dog assessed as unscheduled death at 300 mg/kg, po qd administered for 14 days; format: organism-based, Canis lupus familiaris; settings: in vivo, 336 h
Canis familiaris [6] = assay: Unbound AUC in beagle dog at 5 mg/kg, po qd administered for 1 month; format: ADME, organism-based, Canis lupus familiaris; settings: in vivo; procedure, shortened: as §1
Canis familiaris [7] = assay: Toxicity in telemetered beagle dog assessed as change in heart rate at 5 mg/kg administered via oral gavage measured over 24 hrs; format: organism-based, Canis lupus familiaris; settings: in vivo
Canis familiaris [8] = assay: Toxicity in beagle dog assessed as body weight gain at 150 mg/kg, po qd administered for 10 days; format: organism-based, Canis lupus familiaris; settings: in vivo, 240 h
Canis familiaris [9] = assay: Toxicity in beagle dog assessed as body weight gain at 100 mg/kg, po qd administered starting on day 11 post 150 mg/kg dosing period and continuing for 20 days; format: organism-based, Canis lupus familiaris; settings: in vivo, 480 h
Canis familiaris [10] = assay: Toxicity in beagle dog assessed as decrease in food consumption at 100 mg/kg, po qd administered starting on day 11 post 150 mg/kg dosing period and continuing for 20 days; format: organism-based, Canis lupus familiaris; settings: in vivo, 480 h
Rattus norvegicus [11] = assay: In vivo inhibition of DGAT2 in Wistar Han IGS rat assessed as coverage of in vitro IC50 for rat DGAT2 at 10 mg/kg, po qd administered for 14 days; format: functional; design: scale not given: the % may be the effect or the level left
Procedure, shortened: (§2)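 Wistar Han rats, once-daily oral dosing for 14 days (exploratory, 5/sex/dose) or 1 month (10/sex/dose); toxicokinetics in 3–4/sex/dose with sexes combined; coverage is the average % above rat DGAT2 IC50 at steady state over the 24 h dosing interval.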

Rattus norvegicus [12] = assay: In vivo inhibition of DGAT2 in Wistar Han IGS rat assessed as coverage of in vitro IC50 for rat DGAT2 at 500 mg/kg, po qd administered for 14 days; format: functional; design: scale not given: the % may be the effect or the level left; procedure, shortened: as §2
Canis familiaris [13] = assay: In vivo inhibition of DGAT2 in beagle dog assessed as coverage of in vitro IC50 for dog DGAT2 at 300 mg/kg, po qd administered for 14 days; format: functional, Canis lupus familiaris; design: scale not given: the % may be the effect or the level left
Procedure, shortened: (§3)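 Beagle dogs, once-daily oral dosing for 14 days or 1 month; systemic exposure with sexes combined; coverage is the average % above dog DGAT2 IC50 at steady state over the 24 h dosing interval.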

Canis familiaris [14] = assay: In vivo inhibition of DGAT2 in beagle dog assessed as coverage of in vitro IC50 for dog DGAT2 at 2 mg/kg, po qd administered for 1 month; format: functional, Canis lupus familiaris; design: scale not given: the % may be the effect or the level left; procedure, shortened: as §3
Canis familiaris [15] = assay: In vivo inhibition of DGAT2 in beagle dog assessed as coverage of in vitro IC50 for dog DGAT2 at 5 mg/kg, po qd administered for 1 month; format: functional, Canis lupus familiaris; design: scale not given: the % may be the effect or the level left; procedure, shortened: as §3
Canis familiaris [16] = assay: In vivo inhibition of DGAT2 in beagle dog assessed as coverage of in vitro IC50 for dog DGAT2 at 50 mg/kg, po qd administered for 1 month; format: functional, Canis lupus familiaris; design: scale not given: the % may be the effect or the level left; procedure, shortened: as §3
Canis familiaris [17] = assay: In vivo inhibition of DGAT2 in beagle dog assessed as coverage of in vitro IC50 for dog DGAT2 at 100 to 150 mg/kg, po qd administered for 1 month; format: functional, Canis lupus familiaris; design: scale not given: the % may be the effect or the level left; procedure, shortened: as §3
Canis familiaris [18] = assay: Toxicity in telemetered beagle dog assessed as increase in heart rate at 25 mg/kg administered via oral gavage measured over 24 hrs; format: organism-based, Canis lupus familiaris; settings: in vivo
Canis familiaris [19] = assay: Toxicity in telemetered beagle dog assessed as increase in heart rate at 75 mg/kg administered via oral gavage measured over 24 hrs; format: organism-based, Canis lupus familiaris; settings: in vivo
Canis familiaris [20] = assay: Toxicity in telemetered beagle dog assessed as increase in systolic pressure at 25 mg/kg administered via oral gavage measured over 24 hrs; format: organism-based, Canis lupus familiaris; settings: in vivo
Canis familiaris [21] = assay: Toxicity in telemetered beagle dog assessed as increase in diastolic pressure at 75 mg/kg administered via oral gavage measured over 24 hrs; format: organism-based, Canis lupus familiaris; settings: in vivo
Canis familiaris [22] = assay: Toxicity in telemetered beagle dog assessed as increase in heart rate at 20 mg/kg, iv administered as single bolus dose over 2 mins; format: organism-based, Canis lupus familiaris; settings: in vivo
[23] = Apparent permeability of the compound at pH 7.4; format: ADME; settings: not told
[24] = Thermodynamic solubility of the compound at pH 6.5; format: physicochemical; settings: buffer, read-out: Therm_solubility
[25] = Half life in beagle dog at 5 mg/kg, po; format: ADME, organism-based, Canis lupus familiaris; settings: in vivo
[26] = Ratio of Cmax in beagle dog at 10 mg/kg, po qd administered for 1 month to IC50 for in vitro inhibition of dog DGAT2; format: organism-based, Canis lupus familiaris; settings: in vivo
Procedure, shortened: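 One-month toxicity study in Beagle dogs with N = 2/sex/dose. Plasma exposure at each dose level was referenced to the dog DGAT2 enzymatic IC50, reported as the geometric mean of at least three replicates.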

Canis familiaris [27] = assay: In vivo inhibition of DGAT2 in beagle dog assessed as coverage of in vitro IC50 for dog DGAT2 at 3 mg/kg, po qd administered for 1 month; format: functional, Canis lupus familiaris; design: scale not given: the % may be the effect or the level left; procedure, shortened: as §3
Canis familiaris [28] = assay: Toxicity in telemetered beagle dog assessed as increase in heart rate at 25 mg/kg administered via oral gavage measured during 4 hrs of post dosing; format: organism-based, Canis lupus familiaris; settings: in vivo

With CS(=O)(=O)O.O=C([C@@H]1CCCN(c2ccc3nc(C4(n5cc(Cl)cn5)CC4)[nH]c3n2)C1)N1CCCC1 the Activity (Rattus norvegicus [1]) was “Non-Toxic”, the Activity (Canis familiaris [2]) was 3 mmHg and the fAUC (Canis familiaris [3]) was 78300 ng·h/mL. The Activity (Canis familiaris [4]) was “Non-Toxic”, the Activity (Canis familiaris [5]) was “Toxic” and the fAUC (Canis familiaris [6]) was 1120 ng·h/mL. The Activity (Canis familiaris [7]) was “Non-Toxic”, the Activity (Canis familiaris [8]) was “Toxic” and the Activity (Canis familiaris [9]) was “Non-Toxic”. For the same compound, the Activity (Canis familiaris [10]) was “Non-Toxic”, the Activity (Rattus norvegicus [11]) was 75% and the Activity (Rattus norvegicus [12]) was greater than 99%. For the same compound, the Activity (Canis familiaris [13]) was greater than 99%, the Activity (Canis familiaris [14]) was 60% and the Activity (Canis familiaris [15]) was 87%. For the same compound, the Activity (Canis familiaris [16]) was greater than 99%, the Activity (Canis familiaris [17]) was greater than 99% and the Activity (Canis familiaris [18]) was 6 to 20 bpm. For the same compound, the Activity (Canis familiaris [19]) was 8 to 30 bpm, the Activity (Canis familiaris [20]) was 5 mmHg and the Activity (Canis familiaris [21]) was 6 mmHg. It also gave an Activity (Canis familiaris [22]) of 27 bpm.

For C[C@@H](c1nc2ccc(N3CCC[C@@H](C(=O)N4CCCC4)C3)nc2[nH]1)n1cc(Cl)cn1, the Papp [23] was 13.1 ×10⁻⁶ cm/s, the solubility thermodynamic [24] was 285 µg/mL (≈ 666 µM) and the half-life [25] was 3 h. The Ratio [26] was 31, the Activity (Canis familiaris [27]) was 65% and the Activity (Canis familiaris [28]) was 10 bpm.
